Activity calls are given as the source filed them. The rule behind the calls is not given here.
Key:
[1] = target: T1, 5-hydroxytryptamine receptor 1B (Homo sapiens, UniProt P28222); assay: In vitro binding affinity against cloned mammalian 5-hydroxytryptamine 1D receptor beta expressed in CHO cells, by using [3H]5-HT as radioligand; format: cell-based
In short: (§1)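 Membranes from CHO cells stably expressing the cloned receptor, made by mechanical disruption in ice-cold Tris/EDTA/EGTA pH 7.4 and differential centrifugation. [3H]serotonin at 1.7 nM in 50 mM Tris, 5 mM MgCl2, 0.1% ascorbic acid, pH 7.4. 11 drug concentrations in duplicate, 1 h at room temperature protected from light, then filtration. Excess serotonin defines nonspecific binding. One-site IC50 fit, Ki by Cheng-Prusoff.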

[2] = target: 5-hydroxytryptamine receptor 1D (Homo sapiens, UniProt P28221); assay: In vitro binding affinity against cloned mammalian 5-hydroxytryptamine 1D receptor alpha expressed in CHO cells, by using [3H]5-HT as radioligand; format: cell-based
In short: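 Competition binding on CHO-cell membranes (20-60 μg protein) in 50 mM Tris, 5 mM MgCl2, 0.1% ascorbic acid, pH 7.4. Nonspecific binding defined with excess serotonin. 11 drug concentrations, each in duplicate. Incubated 1 h at room temperature, protected from light, then filtered and scintillation counted. IC50 taken from a one-site fit; Ki by Cheng-Prusoff.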

D(2) dopamine receptor [3] = target: T2, D(2) dopamine receptor (Rattus norvegicus, UniProt P61169); assay: In vitro binding affinity against cloned mammalian Dopamine receptor D2 expressed in CHO cells using [3H]U-86170 as radioligand; format: cell-based; settings: read-out: Ki
In short: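 Membranes from CHO cells (20-60 μg protein) in 20 mM HEPES, 10 mM MgSO4, pH 7.4. Nonspecific binding defined with excess haloperidol. 11 concentrations, each in duplicate. Incubated 1 h at room temperature, then filtered and counted. IC50 from a one-site competition fit, converted to Ki by Cheng-Prusoff.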

D(3) dopamine receptor = D(3) dopamine receptor (Rattus norvegicus, UniProt P19020); assay: In vitro binding affinity against cloned mammalian Dopamine receptor D3 expressed in CHO cells by, using [3H]-spiperone as radioligand; format: cell-based; settings: read-out: Ki
Rattus norvegicus [4] = assay: (§2) The compound was tested in vivo for biochemical effect against the changes in different brain area levels of DOPA in reserpinized rat limbic system at dose 12.5 uM/kg; Partial effect; format: functional, organism-based
Rattus norvegicus [5] = assay: In vivo changes in different brain area levels of 5-HTP in reserpinized rat corpus striatum.; format: functional
In short: (§3)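 Male Sprague-Dawley rats (200-300 g) pretreated with reserpine 5 mg/kg sc 18 h before. Injection volume 5 mL/kg at neutral pH. Brain-region 5-HTP measured by HPLC with electrochemical detection. Dose-response curves used four to six doses, n = 4.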

Rattus norvegicus [6] = assay: The compound was tested in vivo for biochemical effect against the changes in different brain area levels of DOPA in reserpinized rat corpus striatum at dose 12.5 uM/kg; Partial effect; format: functional, organism-based
In short: (§4)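 Male Sprague-Dawley rats (200-300 g) pretreated with reserpine 5 mg/kg sc 18 h before. Injection volume 5 mL/kg, test solutions at neutral pH. DOPA and 5-HTP in limbic system, striatum and hemispheres measured by HPLC with electrochemical detection. Dose-response curves from four to six dose levels (n = 4) per brain area.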

Rattus norvegicus [7] = assay: The compound was tested in vivo for biochemical effect against the changes in different brain area levels of DOPA in reserpinized rat hemispheres (mainly cortex)at dose 12.5 uM/kg; Inactive; format: functional, organism-based
Rattus norvegicus [8] = assay: In vivo changes in different brain area levels of 5-HTP in reserpinized rat limbic system.; format: functional; in short: as §3
Rattus norvegicus [9] = assay: In vivo for biochemical effect against brain area levels of 5-HTP in reserpinized rat hemispheres (mainly cortex).; format: functional; in short: as §4
Rattus norvegicus [10] = assay: as §2; format: functional, organism-based; in short: as §4; remark: listed apart in the source
Rattus norvegicus [11] = assay: The compound was tested in vivo for biochemical effect against the changes in different brain area levels of DOPA in reserpinized rat corpus striatum at dose 12.5 uM/kg; Inactive; format: functional, organism-based; in short: as §4
[12] = target: T1, 5-hydroxytryptamine receptor 1B; assay: The compound was tested in vitro for binding affinity against cloned mammalian 5-hydroxytryptamine 1D receptor beta expressed in CHO cells, by using [3H]5-HT as radioligand; format: cell-based; design: concentration or dose not given beside the values; settings: concentration not given here; in short: as §1
D(2) dopamine receptor [13] = target: T2, D(2) dopamine receptor; assay: Binding affinity rat Dopamine receptor D2 expressed in CHO-K1 cells by [3H]U-86170 displacement.; format: cell-based
[14] = target: D(3) dopamine receptor (Rattus norvegicus) (UniProt P19020); assay: The compound was tested in vitro for binding affinity against cloned mammalian Dopamine receptor D3 expressed in CHO cells by, using [3H]spiperone as radioligand; inactive at 10E-6 M; format: cell-based
Rattus norvegicus [15] = assay: The compound was tested in vivo for biochemical effect against the changes in different brain area levels of DOPA in reserpinized rat limbic system at dose 3.1 uM/kg; Inactive; format: functional, organism-based; in short: as §4
Rattus norvegicus [16] = assay: The compound was tested in vivo for biochemical effect against the changes in different brain area levels of DOPA in reserpinized rat corpus striatum at dose 3.1 uM/kg; Inactive; format: functional, organism-based; in short: as §4
Rattus norvegicus [17] = assay: The compound was tested in vivo for biochemical effect against the changes in different brain area levels of DOPA in reserpinized rat hemispheres (mainly cortex)at dose 3.1 uM/kg; Inactive; format: functional, organism-based; in short: as §4
Rattus norvegicus [18] = assay: The compound was tested in vivo for biochemical effect against the changes in different brain area levels of DOPA in reserpinized rat limbic system at dose 3.1 umol/kg; Partial effect; format: functional, organism-based; in short: as §4
Rattus norvegicus [19] = assay: The compound was tested in vivo for biochemical effect against the changes in different brain area levels of DOPA in reserpinized rat corpus striatum at dose 3.1 umol/kg; Partial effect; format: functional, organism-based; in short: as §4
Rattus norvegicus [20] = assay: The compound was tested in vivo for biochemical effect against the changes in different brain area levels of DOPA in reserpinized rat hemispheres (mainly cortex)at dose 3.1 umol/kg; Inactive; format: functional, organism-based; in short: as §4
Rattus norvegicus [21] = assay: The compound was tested in vivo for biochemical effect against the changes in different brain area levels of DOPA in reserpinized rat limbic system at does 12.5 uM/kg; Partial effect; format: functional, organism-based; in short: as §4
Rattus norvegicus [22] = assay: The compound was tested in vivo for biochemical effect against the changes in different brain area levels of DOPA in reserpinized rat hemispheres (mainly cortex)at does 12.5 uM/kg; Inactive; format: functional, organism-based; in short: as §4
Rattus norvegicus [23] = assay: The compound was tested in vivo for biochemical effect against the changes in different brain area levels of DOPA in reserpinized rat hemispheres (mainly cortex) at dose of 3.1 micro/kg; Inactive; format: functional, organism-based; in short: as §4
Rattus norvegicus [24] = assay: The compound was tested in vivo for biochemical effect against the changes in different brain area levels of DOPA in reserpinized rat corpus striatum; format: functional; in short: as §4
Rattus norvegicus [25] = assay: The compound was tested in vivo for biochemical effect against the changes in different brain area levels of DOPA in reserpinized rat limbic system; format: functional
In short: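 Rats (male Sprague-Dawley, 200-300 g) received reserpine 5 mg/kg sc 18 h before. Injections 5 mL/kg at neutral pH. DOPA accumulation measured by HPLC with electrochemical detection as an index of DA or NE synthesis rate. Four to six dose levels, n = 4. ED50 from a sigmoidal fit.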

Rattus norvegicus [26] = assay: The compound was tested in vivo for biochemical effect against the changes in different brain area levels of DOPA in reserpinized rat hemispheres (mainly cortex)at dose 12.5 uM/kg; inactive; format: functional, organism-based; in short: as §4

T1 sequence (P28222 whole entry): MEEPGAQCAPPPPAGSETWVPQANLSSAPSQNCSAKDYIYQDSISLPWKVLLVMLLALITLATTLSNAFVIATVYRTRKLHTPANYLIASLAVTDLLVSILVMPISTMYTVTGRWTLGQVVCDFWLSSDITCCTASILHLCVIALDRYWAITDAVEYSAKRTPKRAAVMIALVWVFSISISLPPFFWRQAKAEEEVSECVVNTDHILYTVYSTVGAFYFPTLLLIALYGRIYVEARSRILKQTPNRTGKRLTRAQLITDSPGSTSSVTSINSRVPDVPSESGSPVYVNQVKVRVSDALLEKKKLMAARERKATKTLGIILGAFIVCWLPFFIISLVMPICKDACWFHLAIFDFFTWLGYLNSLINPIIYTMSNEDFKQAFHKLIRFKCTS
Chain of 5-hydroxytryptamine receptor 1D (P28221 whole entry): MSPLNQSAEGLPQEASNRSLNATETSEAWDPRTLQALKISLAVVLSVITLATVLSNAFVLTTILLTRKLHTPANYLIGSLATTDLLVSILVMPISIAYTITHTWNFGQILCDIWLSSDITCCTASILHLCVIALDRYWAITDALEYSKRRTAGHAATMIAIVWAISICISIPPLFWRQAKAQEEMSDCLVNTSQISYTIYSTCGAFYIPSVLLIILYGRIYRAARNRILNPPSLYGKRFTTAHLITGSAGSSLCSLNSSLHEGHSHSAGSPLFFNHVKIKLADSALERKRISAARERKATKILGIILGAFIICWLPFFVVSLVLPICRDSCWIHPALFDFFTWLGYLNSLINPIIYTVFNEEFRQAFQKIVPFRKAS
T2 sequence (P61169 whole entry): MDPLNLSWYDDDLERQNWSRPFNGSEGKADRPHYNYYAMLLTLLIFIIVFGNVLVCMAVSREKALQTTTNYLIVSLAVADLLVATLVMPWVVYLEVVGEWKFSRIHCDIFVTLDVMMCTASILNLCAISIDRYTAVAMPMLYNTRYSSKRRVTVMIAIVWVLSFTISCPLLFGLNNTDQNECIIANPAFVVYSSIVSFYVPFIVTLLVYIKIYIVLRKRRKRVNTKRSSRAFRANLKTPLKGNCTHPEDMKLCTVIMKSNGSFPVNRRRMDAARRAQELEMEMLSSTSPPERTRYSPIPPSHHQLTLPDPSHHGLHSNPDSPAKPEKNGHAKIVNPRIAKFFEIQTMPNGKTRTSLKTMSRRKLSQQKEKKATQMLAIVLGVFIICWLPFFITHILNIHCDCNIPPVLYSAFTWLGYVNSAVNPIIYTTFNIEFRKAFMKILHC
Chain of D(3) dopamine receptor (P19020 whole entry): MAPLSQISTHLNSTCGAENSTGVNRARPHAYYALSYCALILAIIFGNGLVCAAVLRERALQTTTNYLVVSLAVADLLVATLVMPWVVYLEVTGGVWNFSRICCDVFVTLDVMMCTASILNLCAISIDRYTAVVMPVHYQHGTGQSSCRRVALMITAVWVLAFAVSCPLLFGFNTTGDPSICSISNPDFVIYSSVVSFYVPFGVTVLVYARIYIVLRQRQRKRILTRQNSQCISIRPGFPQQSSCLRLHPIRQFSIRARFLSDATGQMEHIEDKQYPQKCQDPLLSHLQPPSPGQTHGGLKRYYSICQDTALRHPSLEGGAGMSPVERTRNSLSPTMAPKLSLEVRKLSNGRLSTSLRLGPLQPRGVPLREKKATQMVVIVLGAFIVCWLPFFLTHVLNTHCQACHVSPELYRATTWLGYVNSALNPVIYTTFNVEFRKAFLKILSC
Chain of D(3) dopamine receptor (Rattus norvegicus) (P19020 whole entry): as above

Compound	Ki [1] [nM]	Ki [2] [nM]	Ki (D(2) dopamine receptor [3]) [nM]	Ki (D(3) dopamine receptor) [nM]	Ki (D(2) dopamine receptor [13]) [nM]	other results
CCCN(CCc1cccs1)C1CCc2ccc3[nH]cc(C=O)c3c2C1 (stereo unspecified)	46	2	25	48	–	ED50 (Rattus norvegicus [4]): Weak activity; ED50 (Rattus norvegicus [5]): 0.044 µmol/kg; ED50 (Rattus norvegicus [6]): Weak activity; ED50 (Rattus norvegicus [7]): inactive; ED50 (Rattus norvegicus [8]): 0.082 µmol/kg; ED50 (Rattus norvegicus [9]): 0.11 µmol/kg
CCCNC1CCc2ccc3[nH]cc(C=O)c3c2C1 (stereo unspecified)	227	27	60	–	–	–
C=CCN(CCC)C1CCc2ccc3[nH]cc(C=O)c3c2C1 (stereo unspecified)	49	–	59	130	–	ED50 (Rattus norvegicus [10]): Weak activity; ED50 (Rattus norvegicus [5]): 0.16 µmol/kg; ED50 (Rattus norvegicus [7]): inactive; ED50 (Rattus norvegicus [8]): 0.19 µmol/kg; ED50 (Rattus norvegicus [9]): 0.19 µmol/kg; ED50 (Rattus norvegicus [11]): inactive
CCCN(CCC)C1CCc2ccc3[nH]ccc3c2C1 (stereo unspecified)	–	39	–	–	–	–
CCCN(CCc1ccccc1)C1CCc2ccc3[nH]cc(C=O)c3c2C1 (stereo unspecified)	56	2.8	62	81	–	–
CCCN(CCCc1ccccc1OC)C1CCc2ccc3[nH]cc(C=O)c3c2C1 (stereo unspecified)	11	3.4	14	84	–	–
CN(C)[C@@H]1CCc2ccc3[nH]ccc3c2C1	228	–	–	270	–	–
CCCN(C)C1CCc2ccc3[nH]ccc3c2C1 (stereo unspecified)	–	170	–	113	33	inhibition [12]: < 45%
CCCN(CCc1ccccc1)C1CCc2ccc3[nH]ccc3c2C1 (stereo unspecified)	249	7.4	5.5	18	–	–
c1cc2c3c(ccc2[nH]1)CCC(N1CCCCCC1)C3 (stereo unspecified)	–	340	–	–	100	inhibition [12]: < 45%; inhibition [14]: < 45%
CCCNC1CCc2ccc3[nH]ccc3c2C1 (stereo unspecified)	483	69	–	115	48	–
CCCN(CC(C)C)[C@@H]1CCc2ccc3[nH]cc(C=O)c3c2C1	–	6.5	28	100	–	–
CCCN(CCc1cccs1)C1CCc2ccc3[nH]ccc3c2C1 (stereo unspecified)	–	13	–	5.5	5.5	inhibition [12]: < 45%
CCCN(CCCCN1C(=O)CC(C)(C)CC1=O)C1CCc2ccc3[nH]cc(C=O)c3c2C1 (stereo unspecified)	115	9.8	136	450	–	–
CCCN(CC1CC1)C1CCc2ccc3[nH]cc(C=O)c3c2C1 (stereo unspecified)	196	24	–	164	–	ED50 (Rattus norvegicus [15]): inactive; ED50 (Rattus norvegicus [5]): 0.33 µmol/kg; ED50 (Rattus norvegicus [16]): inactive; ED50 (Rattus norvegicus [8]): 0.23 µmol/kg; ED50 (Rattus norvegicus [9]): 0.34 µmol/kg; ED50 (Rattus norvegicus [17]): inactive
O=Cc1c[nH]c2ccc3c(c12)CC(N1CCCCCC1)CC3 (stereo unspecified)	–	–	> 1000	–	–	–
CCCN(CCCc1ccccc1)C1CCc2ccc3[nH]cc(C=O)c3c2C1 (stereo unspecified)	11	2	13	42	–	–
CCCN(CCC)[C@@H]1CCc2ccc3[nH]cc(C=O)c3c2C1	–	–	–	–	–	ED50 (Rattus norvegicus [18]): Weak activity; ED50 (Rattus norvegicus [19]): Weak activity; ED50 (Rattus norvegicus [20]): inactive
CCCN(CCC)[C@H]1CCc2ccc3[nH]cc(C=O)c3c2C1	–	–	–	–	–	ED50 (Rattus norvegicus [21]): Weak activity; ED50 (Rattus norvegicus [6]): Weak activity; ED50 (Rattus norvegicus [22]): inactive
CCCN(C)C1CCc2ccc3[nH]cc(C=O)c3c2C1 (stereo unspecified)	109	16	151	258	–	–
CCCN(CCC)CC1CCc2ccc3[nH]ccc3c2C1 (stereo unspecified)	–	–	–	–	> 1000	–
CCCN(CCC)[C@H]1CCc2ccc3[nH]ccc3c2C1	–	–	–	–	–	ED50 (Rattus norvegicus [23]): inactive
CCCN(CC1CC1)C1CCc2ccc3[nH]ccc3c2C1 (stereo unspecified)	–	75	–	50	33	inhibition [12]: < 45%; ED50 (Rattus norvegicus [5]): 0.11 µmol/kg; ED50 (Rattus norvegicus [24]): 1.4 µmol/kg; ED50 (Rattus norvegicus [8]): 0.11 µmol/kg; ED50 (Rattus norvegicus [25]): 1.18 µmol/kg; ED50 (Rattus norvegicus [9]): 0.18 µmol/kg; ED50 (Rattus norvegicus [26]): inactive
CCCN(CCCCN1C(=O)CC(C)(C)CC1=O)[C@@H]1CCc2ccc3[nH]ccc3c2C1	–	–	–	–	6.5	–
CCCN(CCCOc1cccc(Cl)c1)C1CCc2ccc3[nH]ccc3c2C1 (stereo unspecified)	243	13	–	20	15	–
CCCN(CCCCN1C(=O)CC(C)(C)CC1=O)C1CCc2ccc3[nH]ccc3c2C1 (stereo unspecified)	224	26	–	29	15	–
CN(C)C1CCc2ccc3[nH]ccc3c2C1 (stereo unspecified)	270	–	–	383	–	–
CCCN(CCCc1ccccc1OC)C1CCc2ccc3[nH]ccc3c2C1 (stereo unspecified)	40	2.5	–	10	4.8	–
